The source made the active and inactive calls. No cut-off for these calls is given here.
Key:
[1] = Inhibition of p38 kinase by time resolved fluorescence assay
Method in brief: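 Commercial recombinant p38 in a homogeneous time-resolved fluorescence biochemical assay run per an earlier protocol. IC50 is the average of three or more experiments.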

Plasma [2] = assay: Protein binding in rat plasma; format: ADME, cell-free
CYP2D6 = CYP2D6 (Homo sapiens, UniProt P10635); assay: Inhibition of human CYP2D6 at 10 uM after 15 mins; format: ADME
[3] = AUC in Sprague-Dawley rat at 2 mg/kg, po; format: ADME, organism-based; design: dose 2 mg/kg, route oral; details: plasma
Liver microsomes [4] = assay: Metabolic stability in rat liver microsomes at 1 uM by LC-MS/MS analysis; format: ADME, Microsome
[5] = Half life in Sprague-Dawley rat at 1 mg/kg, iv and 2 mg/kg, po; format: ADME, organism-based; details: in vivo
Method in brief: (§1)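 Sprague-Dawley rats (n = 3) given 1 mg/kg i.v. and 2 mg/kg oral gavage. Blood was drawn into EDTA at 5, 15, 30 min and 1, 2, 4, 6, 8 h. Plasma proteins were precipitated with acetonitrile and drug was measured by LC-MS/MS. Cmax, AUC, t1/2, CL, Vd and oral bioavailability came from noncompartmental analysis.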

Liver microsomes [6] = assay: Metabolic stability in human liver microsomes at 1 uM by LC-MS/MS analysis; format: ADME, Microsome
CYP1A2 = target: T1, CYP1A2 (Homo sapiens, UniProt P05177); assay: Inhibition of human CYP1A2 at 10 uM after 15 mins; format: ADME
T1 sequence (P05177 whole entry): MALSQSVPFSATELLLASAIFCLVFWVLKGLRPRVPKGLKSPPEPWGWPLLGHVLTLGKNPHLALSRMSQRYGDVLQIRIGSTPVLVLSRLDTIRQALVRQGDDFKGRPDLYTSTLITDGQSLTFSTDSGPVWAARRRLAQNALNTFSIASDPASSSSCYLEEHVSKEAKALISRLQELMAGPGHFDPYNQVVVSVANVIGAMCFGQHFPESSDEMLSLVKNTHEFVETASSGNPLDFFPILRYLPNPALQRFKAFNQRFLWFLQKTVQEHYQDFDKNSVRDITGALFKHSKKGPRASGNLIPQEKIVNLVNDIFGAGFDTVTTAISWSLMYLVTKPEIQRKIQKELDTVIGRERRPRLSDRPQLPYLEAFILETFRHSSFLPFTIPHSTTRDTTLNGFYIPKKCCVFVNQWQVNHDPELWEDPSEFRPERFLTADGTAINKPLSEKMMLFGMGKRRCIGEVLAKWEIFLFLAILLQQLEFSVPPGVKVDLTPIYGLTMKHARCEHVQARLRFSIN

CYP2C9 = CYP2C9 (Homo sapiens, UniProt P11712); assay: Inhibition of human CYP2C9 at 10 uM after 15 mins; format: ADME
[7] = Metabolic stability in mouse liver microsomes at 1 uM by LC-MS/MS analysis; format: ADME, Microsome
CYP3A4 = CYP3A4 (Homo sapiens, UniProt P08684); assay: Inhibition of human CYP3A4 at 10 uM after 15 mins; format: ADME
[8] = Volume of distribution in Sprague-Dawley rat at 1 mg/kg, iv and 2 mg/kg, po; format: ADME, organism-based; details: in vivo; method in brief: as §1
[9] = Cmax in Sprague-Dawley rat at 2 mg/kg, po; format: ADME, organism-based; design: dose 2 mg/kg, route oral; details: in vivo
[10] = Plasma clearance in Sprague-Dawley rat at 1 mg/kg, iv and 2 mg/kg, po; format: ADME, organism-based; method in brief: as §1
Plasma [11] = assay: Protein binding in dog plasma; format: ADME, cell-free, Canis lupus familiaris
Rattus norvegicus = assay: Oral bioavailability in Sprague-Dawley rat at 2 mg/kg; format: ADME, organism-based; details: in vivo; method in brief: as §1
Plasma [12] = assay: Protein binding in mouse plasma; format: ADME, cell-free
Plasma [13] = assay: Protein binding in monkey plasma; format: ADME, cell-free, Macaca mulatta; details: rhesus monkey
[14] = target: Mitogen-activated protein kinase 8 (Homo sapiens, UniProt P45983); assay: Inhibition of JNK1 by time resolved fluorescence assay
Plasma [15] = assay: Protein binding in human plasma; format: ADME, cell-free
[16] = Inhibition of c-jun phosphorylation in rat INS-1 cells; format: cell-based; details: INS1
[17] = target: Mitogen-activated protein kinase 10 (Homo sapiens, UniProt P53779); assay: Inhibition of JNK3 by time resolved fluorescence assay
Jurkat = assay: Inhibition of IL-2 release in human Jurkat cells at 10 uM; format: functional
[18] = target: Mitogen-activated protein kinase kinase kinase 9 (Homo sapiens) (UniProt P80192); assay: Inhibition of MLK1 at 3 uM
Method in brief: (§2)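 Counterscreen in a biochemical panel of 400 kinases. Each kinase was tested at a single inhibitor level of 3 μM, and percent inhibition was recorded.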

[19] = Inhibition of streptozotocin-induced H2O2 production in rat INS1(823/13) cells treated 30 mins before streptozotocin challenge measured after 4 hrs; format: functional, cell-based
Method in brief: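 Rat insulinoma INS1 823/13 cells in RPMI 1640 with 10% FBS were plated and left overnight at 37 °C. Compound in DMSO was added 30 min before 4 mM STZ and kept through 4 h of STZ at 37 °C. Cells were loaded with 5 μM CM-H2DCFDA for 1 h, and fluorescence was read at 495/525 nm. Signal was normalized to STZ alone. A 12-point curve was fitted by four-parameter regression over four biological replicates run in duplicate.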

[20] = target: Mitogen-activated protein kinase kinase kinase 11 (Homo sapiens) (UniProt Q16584); assay: Inhibition of MLK3 at 3 uM; method in brief: as §2
[21] = target: Mitogen-activated protein kinase kinase kinase 10 (Homo sapiens) (UniProt Q02779); assay: Inhibition of MLK2 at 3 uM; method in brief: as §2
[22] = target: Mitogen-activated protein kinase kinase kinase 3 (Homo sapiens) (UniProt Q99759); assay: Inhibition of MAPK3K3 at 3 uM; method in brief: as §2
[23] = target: Mitogen-activated protein kinase kinase kinase 4 (Homo sapiens) (UniProt Q9Y6R4); assay: Inhibition of MAPK3K4 at 3 uM; method in brief: as §2
[24] = target: Mitogen-activated protein kinase kinase kinase 1 (Homo sapiens) (UniProt Q13233); assay: Inhibition of MAPK3K1 at 3 uM; method in brief: as §2
[25] = target: Dual specificity mitogen-activated protein kinase kinase 7 (Homo sapiens) (UniProt O14733); assay: Inhibition of MKK7 at 3 uM
[26] = target: Mitogen-activated protein kinase kinase kinase 5 (Homo sapiens) (UniProt Q99683); assay: Inhibition of ASK1 at 3 uM
[27] = target: Mitogen-activated protein kinase kinase kinase 2 (Homo sapiens) (UniProt Q9Y2U5); assay: Inhibition of MAPK3K2 at 3 uM; method in brief: as §2
[28] = target: Dual specificity mitogen-activated protein kinase kinase 4 (Homo sapiens) (UniProt P45985); assay: Inhibition of MKK4 at 3 uM
[29] = Selectivity ratio of IC50 for JNK3 over IC50 for p38 kinase
[30] = Selectivity ratio of IC50 for JNK1 over IC50 for p38 kinase

Chain of CYP2D6 (P10635 whole entry): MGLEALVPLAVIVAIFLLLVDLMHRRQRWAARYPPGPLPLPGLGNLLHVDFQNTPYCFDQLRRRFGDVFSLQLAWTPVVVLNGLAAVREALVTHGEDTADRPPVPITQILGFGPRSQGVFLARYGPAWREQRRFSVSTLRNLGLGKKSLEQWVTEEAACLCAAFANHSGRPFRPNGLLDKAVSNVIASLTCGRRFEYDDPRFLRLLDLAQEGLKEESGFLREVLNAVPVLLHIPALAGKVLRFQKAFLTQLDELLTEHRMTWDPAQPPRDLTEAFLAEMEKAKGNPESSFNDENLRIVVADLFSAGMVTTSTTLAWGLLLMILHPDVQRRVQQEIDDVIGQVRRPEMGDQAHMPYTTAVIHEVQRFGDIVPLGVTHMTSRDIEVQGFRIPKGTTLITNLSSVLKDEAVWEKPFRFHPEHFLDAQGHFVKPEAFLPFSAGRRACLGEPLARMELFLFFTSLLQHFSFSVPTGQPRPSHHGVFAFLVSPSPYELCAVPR
Chain of CYP3A4 (P08684 whole entry): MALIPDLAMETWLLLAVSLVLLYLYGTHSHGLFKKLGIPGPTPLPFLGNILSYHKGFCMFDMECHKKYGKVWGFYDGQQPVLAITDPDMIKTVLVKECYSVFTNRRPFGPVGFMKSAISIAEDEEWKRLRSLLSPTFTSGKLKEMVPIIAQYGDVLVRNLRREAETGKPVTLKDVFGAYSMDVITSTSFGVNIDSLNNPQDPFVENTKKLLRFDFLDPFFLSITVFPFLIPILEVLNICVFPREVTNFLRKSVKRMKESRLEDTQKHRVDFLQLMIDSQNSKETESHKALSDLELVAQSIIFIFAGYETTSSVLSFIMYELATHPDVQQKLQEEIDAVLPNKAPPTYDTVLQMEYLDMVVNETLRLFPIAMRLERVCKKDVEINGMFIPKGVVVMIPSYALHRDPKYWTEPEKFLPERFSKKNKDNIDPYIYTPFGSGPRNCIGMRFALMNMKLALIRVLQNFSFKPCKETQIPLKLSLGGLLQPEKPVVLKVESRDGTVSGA
Chain of Mitogen-activated protein kinase 8 (P45983 whole entry): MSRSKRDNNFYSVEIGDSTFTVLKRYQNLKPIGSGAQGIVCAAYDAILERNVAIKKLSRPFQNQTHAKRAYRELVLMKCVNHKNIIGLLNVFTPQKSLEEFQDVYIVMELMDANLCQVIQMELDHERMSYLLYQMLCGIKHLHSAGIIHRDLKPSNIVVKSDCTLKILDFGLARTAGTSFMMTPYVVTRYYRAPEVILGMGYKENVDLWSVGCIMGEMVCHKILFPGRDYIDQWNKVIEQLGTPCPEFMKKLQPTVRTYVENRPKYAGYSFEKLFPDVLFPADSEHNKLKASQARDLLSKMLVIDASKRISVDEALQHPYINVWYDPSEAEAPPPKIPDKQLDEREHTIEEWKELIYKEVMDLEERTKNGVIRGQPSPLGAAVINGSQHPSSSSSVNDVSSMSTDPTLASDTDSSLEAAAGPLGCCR
Chain of Mitogen-activated protein kinase 10 (P53779 whole entry): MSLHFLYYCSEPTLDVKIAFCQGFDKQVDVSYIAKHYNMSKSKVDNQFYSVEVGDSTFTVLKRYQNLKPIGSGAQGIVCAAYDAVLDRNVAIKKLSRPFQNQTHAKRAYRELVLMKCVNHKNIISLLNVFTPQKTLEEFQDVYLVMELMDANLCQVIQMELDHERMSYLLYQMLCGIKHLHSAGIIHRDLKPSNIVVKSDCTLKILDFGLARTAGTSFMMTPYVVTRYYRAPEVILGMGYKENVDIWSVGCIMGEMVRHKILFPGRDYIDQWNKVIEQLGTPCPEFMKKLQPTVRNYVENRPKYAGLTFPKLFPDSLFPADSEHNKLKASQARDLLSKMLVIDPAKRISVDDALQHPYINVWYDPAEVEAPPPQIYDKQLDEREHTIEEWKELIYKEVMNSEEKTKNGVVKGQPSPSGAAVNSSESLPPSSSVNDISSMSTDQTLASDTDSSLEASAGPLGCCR
Chain of CYP2C9 (P11712 whole entry): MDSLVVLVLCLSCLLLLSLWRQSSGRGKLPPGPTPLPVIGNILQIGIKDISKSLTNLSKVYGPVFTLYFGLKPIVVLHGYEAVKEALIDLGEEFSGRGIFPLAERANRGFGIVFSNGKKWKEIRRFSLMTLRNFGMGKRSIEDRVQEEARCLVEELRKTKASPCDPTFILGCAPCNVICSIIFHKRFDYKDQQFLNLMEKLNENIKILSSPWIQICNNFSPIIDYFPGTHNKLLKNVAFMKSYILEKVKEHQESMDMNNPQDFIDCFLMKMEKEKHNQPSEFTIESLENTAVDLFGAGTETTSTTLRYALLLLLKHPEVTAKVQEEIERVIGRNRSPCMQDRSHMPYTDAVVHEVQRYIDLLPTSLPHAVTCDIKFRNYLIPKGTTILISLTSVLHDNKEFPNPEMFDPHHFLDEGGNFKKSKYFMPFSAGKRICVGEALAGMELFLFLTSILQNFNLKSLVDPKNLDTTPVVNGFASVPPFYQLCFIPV
Chain of Dual specificity mitogen-activated protein kinase kinase 7 (Homo sapiens) (O14733 whole entry): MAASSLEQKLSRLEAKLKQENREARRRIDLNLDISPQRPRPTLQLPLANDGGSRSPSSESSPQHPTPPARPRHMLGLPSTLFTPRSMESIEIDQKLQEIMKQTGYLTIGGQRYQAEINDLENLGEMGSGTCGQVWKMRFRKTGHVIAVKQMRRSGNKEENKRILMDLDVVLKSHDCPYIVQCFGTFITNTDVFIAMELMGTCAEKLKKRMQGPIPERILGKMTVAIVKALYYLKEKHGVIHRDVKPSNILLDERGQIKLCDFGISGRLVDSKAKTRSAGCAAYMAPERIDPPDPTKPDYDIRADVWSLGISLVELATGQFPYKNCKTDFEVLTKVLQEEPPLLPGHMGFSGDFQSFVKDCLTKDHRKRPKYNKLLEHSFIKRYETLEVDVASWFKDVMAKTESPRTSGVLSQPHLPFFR
Chain of Mitogen-activated protein kinase kinase kinase 9 (Homo sapiens) (P80192 whole entry, looked up): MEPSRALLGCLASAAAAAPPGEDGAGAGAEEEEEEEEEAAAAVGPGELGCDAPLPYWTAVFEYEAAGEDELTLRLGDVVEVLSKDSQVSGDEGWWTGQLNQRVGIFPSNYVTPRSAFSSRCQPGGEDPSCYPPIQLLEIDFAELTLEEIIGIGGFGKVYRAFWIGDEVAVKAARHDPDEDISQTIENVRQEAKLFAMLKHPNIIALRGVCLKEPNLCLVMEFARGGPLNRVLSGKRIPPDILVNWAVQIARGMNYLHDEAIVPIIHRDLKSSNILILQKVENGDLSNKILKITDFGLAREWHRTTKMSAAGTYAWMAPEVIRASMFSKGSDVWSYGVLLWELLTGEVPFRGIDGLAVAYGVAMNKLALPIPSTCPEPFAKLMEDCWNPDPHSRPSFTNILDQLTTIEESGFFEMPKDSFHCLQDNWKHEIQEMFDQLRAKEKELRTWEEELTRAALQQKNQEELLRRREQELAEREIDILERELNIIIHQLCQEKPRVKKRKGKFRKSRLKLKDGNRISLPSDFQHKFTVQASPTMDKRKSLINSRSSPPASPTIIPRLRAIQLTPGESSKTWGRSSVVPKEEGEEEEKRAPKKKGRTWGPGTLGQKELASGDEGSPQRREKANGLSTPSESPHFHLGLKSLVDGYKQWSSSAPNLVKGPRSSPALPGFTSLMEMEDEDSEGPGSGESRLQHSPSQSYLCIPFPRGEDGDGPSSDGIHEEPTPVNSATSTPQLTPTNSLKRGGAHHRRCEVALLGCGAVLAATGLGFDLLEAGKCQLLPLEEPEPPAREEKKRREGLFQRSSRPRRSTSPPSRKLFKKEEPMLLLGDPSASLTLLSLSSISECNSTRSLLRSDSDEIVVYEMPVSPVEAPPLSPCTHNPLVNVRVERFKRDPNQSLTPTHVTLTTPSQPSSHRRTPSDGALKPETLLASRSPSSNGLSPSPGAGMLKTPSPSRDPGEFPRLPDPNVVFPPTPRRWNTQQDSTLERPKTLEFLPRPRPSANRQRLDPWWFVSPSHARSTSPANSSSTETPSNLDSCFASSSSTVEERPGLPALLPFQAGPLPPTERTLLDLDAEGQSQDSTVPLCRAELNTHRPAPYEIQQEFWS
Chain of Dual specificity mitogen-activated protein kinase kinase 4 (Homo sapiens) (P45985 whole entry): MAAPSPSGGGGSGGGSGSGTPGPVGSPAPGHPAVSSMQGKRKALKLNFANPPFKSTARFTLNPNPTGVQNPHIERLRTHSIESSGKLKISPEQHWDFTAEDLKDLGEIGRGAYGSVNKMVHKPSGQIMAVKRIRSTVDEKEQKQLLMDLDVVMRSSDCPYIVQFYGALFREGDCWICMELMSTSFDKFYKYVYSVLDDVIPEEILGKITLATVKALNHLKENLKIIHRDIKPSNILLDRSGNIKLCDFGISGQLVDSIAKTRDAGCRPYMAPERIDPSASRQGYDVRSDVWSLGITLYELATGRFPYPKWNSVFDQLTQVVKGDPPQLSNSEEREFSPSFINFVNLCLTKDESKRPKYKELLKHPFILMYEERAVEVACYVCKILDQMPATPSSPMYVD
Chain of Mitogen-activated protein kinase kinase kinase 2 (Homo sapiens) (Q9Y2U5 whole entry): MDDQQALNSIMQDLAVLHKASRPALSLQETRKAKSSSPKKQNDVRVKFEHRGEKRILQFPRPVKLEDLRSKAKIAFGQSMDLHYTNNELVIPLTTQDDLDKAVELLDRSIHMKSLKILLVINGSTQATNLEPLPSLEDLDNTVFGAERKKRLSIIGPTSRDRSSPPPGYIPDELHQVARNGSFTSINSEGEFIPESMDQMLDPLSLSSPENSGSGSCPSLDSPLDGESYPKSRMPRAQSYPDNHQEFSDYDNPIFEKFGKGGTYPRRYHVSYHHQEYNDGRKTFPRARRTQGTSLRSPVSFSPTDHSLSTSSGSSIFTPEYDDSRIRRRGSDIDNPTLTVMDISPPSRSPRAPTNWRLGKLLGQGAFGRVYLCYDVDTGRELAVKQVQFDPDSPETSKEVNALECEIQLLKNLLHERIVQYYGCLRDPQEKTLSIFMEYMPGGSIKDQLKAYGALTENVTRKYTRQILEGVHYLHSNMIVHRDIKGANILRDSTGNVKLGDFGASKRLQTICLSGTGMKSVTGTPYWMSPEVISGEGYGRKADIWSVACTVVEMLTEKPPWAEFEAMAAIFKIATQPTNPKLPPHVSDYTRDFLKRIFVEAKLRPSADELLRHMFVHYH

| SMILES | IC50 [1] | inhibition at 0.25 h, 10 µM (CYP2D6) | AUC [3] | Stability (Liver microsomes [4]) | half-life [5] | Stability (Liver microsomes [6]) | inhibition at 0.25 h, 10 µM (CYP1A2) | inhibition at 0.25 h, 10 µM (CYP2C9) | Stability [7] | inhibition at 0.25 h, 10 µM (CYP3A4) | Vd [8] | Cmax [9] | clearance [10] | F (Rattus norvegicus) | IC50 [14] | IC50 [16] | IC50 [17] | other results |
| --- | --- | --- | --- | --- | --- | --- | --- | --- | --- | --- | --- | --- | --- | --- | --- | --- | --- | --- |
| CS(=O)(=O)Nc1ccc(-c2ccnc(Nc3ccc(S(N)(=O)=O)cc3)n2)cc1 | > 20 µM | – | – | – | – | – | – | – | – | – | – | – | – | – | – | – | – | – |
| Fc1cc(-c2ccnc(Nc3ccc(-n4cnc(N5CCOCC5)n4)cc3)n2)cc(N2CCOCC2)c1 | – | 4% | 1.4 µM·h | 41 min | 144 min | 26 min | 70% | 75% | 21 min | 89% | 2.5 L/kg | 300 nM | 20 mL/min/kg | 45% | 99 nM | – | – | PPB (Plasma [2]): 98%; PPB (Plasma [11]): 96%; PPB (Plasma [12]): 92%; PPB (Plasma [13]): 96%; PPB (Plasma [15]): 92% |
| CS(=O)(=O)Nc1ccc(-c2ccnc(Nc3ccc(-n4ccnn4)cc3)n2)cc1 | > 20 µM | – | – | – | – | – | – | – | – | – | – | – | – | – | 16 nM | 210 nM | 4 nM | – |
| c1cncc(-c2ncn(-c3ccc(Nc4nccc(-c5cccc(N6CCOCC6)c5)n4)cc3)n2)c1 | > 20 µM | – | – | – | – | – | – | – | – | – | – | – | – | – | 97 nM | – | – | – |
| CN1CCN(c2ncn(-c3ccc(Nc4nccc(-c5cc(F)cc(N6CCOCC6)c5)n4)cc3)n2)CC1 | > 20 µM | – | – | – | – | – | – | – | – | – | – | – | – | – | 102 nM | 260 nM | 133 nM | – |
| Cn1nnc(-c2ccc(Nc3nccc(-c4cc(C#N)cc(N5CCOCC5)c4)n3)cc2)n1 | > 20 µM | 10% | 0.24 µM·h | 11 min | 114 min | 17 min | -1% | 7% | 26 min | 15% | 3.3 L/kg | 70 nM | 44 mL/min/kg | 14% | 45 nM | – | 140 nM | – |
| N#Cc1cc(-c2ccnc(Nc3ccc(-n4cnc(-c5ccccn5)n4)cc3)n2)cc(N2CCOCC2)c1 | > 20 µM | -4% | 5.9 µM·h | 47 min | 180 min | 29 min | 15% | -2% | 51 min | 33% | 0.6 L/kg | 500 nM | 3 mL/min/kg | 27% | 39 nM | – | 79 nM | – |
| N#C/C(=C1/Nc2ccccc2S1)c1ccnc(NCCc2cccnc2)n1 | – | – | – | – | – | – | – | – | – | – | – | – | – | – | – | – | – | inhibition at 10 µM (Jurkat): 90% |
| Cc1ncn(-c2ccc(Nc3nccc(-c4cccc(N5CCOCC5)c4)n3)cc2)n1 | > 20 µM | 4% | 2 µM·h | 17 min | 48 min | 18 min | 39% | 43% | 5 min | 48% | 0.4 L/kg | 950 nM | 10 mL/min/kg | 25% | 113 nM | 281 nM | 390 nM | – |
| Fc1cc(-c2cc[nH]/c(=N/c3ccc(-n4cnc(N5CCOCC5)n4)cc3)n2)cc(N2CCOCC2)c1 | > 20 µM | – | – | – | – | – | – | – | – | – | – | – | – | – | – | 54 nM | – | Activity [18]: inactive; IC50 [19]: 0.81 nM; Activity [20]: inactive; Activity [21]: inactive; Activity [22]: inactive; Activity [23]: inactive; Activity [24]: inactive; Activity [25]: inactive; Activity [26]: inactive; Activity [27]: inactive; Activity [28]: inactive |
| c1cc(-c2ccnc(Nc3ccc(-n4ccnn4)cc3)n2)cc(N2CCOCC2)c1 | > 20 µM | – | – | – | – | – | – | – | – | – | – | – | – | – | 123 nM | – | 365 nM | – |
| NC(=O)c1ccc(Nc2nccc(-c3ccccc3)n2)cc1 | > 20 µM | – | – | – | – | – | – | – | – | – | – | – | – | – | – | – | – | – |
| Cc1ncn(-c2ccc(Nc3nccc(-c4cc(C#N)cc(N5CCOCC5)c4)n3)cc2)n1 | > 20 µM | – | – | – | – | – | – | – | – | – | – | – | – | – | 54 nM | 89 nM | 79 nM | Ratio IC50 [29]: > 135; Ratio IC50 [30]: > 135 |

From ChEMBL document CHEMBL1156783, “Synthesis, biological evaluation, X-ray structure, and pharmacokinetics of aminopyrimidine c-jun-N-terminal kinase (JNK) inhibitors” (J Med Chem, 2010)
